Laboratory results published in ChEMBL document CHEMBL1125885, “Dopamine autoreceptor agonists as potential antipsychotics. 3.6-Propyl-4,5,5a,6,7,8-hexahydrothiazolo[4,5-f]quinolin-2-amine” (J Med Chem, 1991).

Tests used:
Mus musculus = assay: Effective dose required to inhibit the Locomotor activity in mouse after ip administration.; format: functional
Rattus norvegicus [1] = assay: Effective dose required to inhibit the Locomotor activity in Rat after po administration.; format: functional
[2] = molecular target: D(2) dopamine receptor (Rattus norvegicus) (UniProt P61169); assay: Compound at 10E-5 M was tested in vitro for binding affinity towards dopamine receptor D2 in rat striatal membrane by using [3H]spiperone as radioligand; format: cell membranes; details: Striatum
D(1A) dopamine receptor = D(1A) dopamine receptor (Rattus norvegicus, UniProt P18901); assay: In vitro binding affinity towards dopamine receptor D1 in rat striatal membrane using [3H]-SCH- 23390; format: cell membranes, Striatum
Method in brief: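 Dopamine D1 binding in rat striatal membranes with the selective D1 antagonist [3H]SCH23390. IC50 comes from four or five compound concentrations, each run in triplicate, fitted by nonlinear regression.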

Rattus norvegicus [3] = assay: Percentage inhibition of DA neural firing after administration the compound at a dose of 2.5 mg/Kg through ip route in rats.; format: functional; details: for inhibition in vivo at 2.5 mg/kg: Rattus norvegicus, ip
D(2) dopamine receptor = D(2) dopamine receptor (Rattus norvegicus, UniProt P61169); assay: Binding affinity towards dopamine receptor D2 in rat striatal membrane using [3H]spiperone; format: cell membranes, Striatum
Rattus norvegicus [4] = assay: Values for the reversal of the increase in DOPA levels in the striatum of GBL-treated rats after ip administration of 10 mg/Kg; format: functional
Method in brief: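 Male Long-Evans rats were given the compound ip at 10 mg/kg 1 h before sacrifice. GBL (750 mg/kg ip) was given 30 min and NSD 1015 (100 mg/kg ip) 25 min before sacrifice. Striatal DOPA was measured by HPLC with electrochemical detection. The value is the percent reversal of the GBL-induced DOPA increase; n = 4 or 5 rats.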

Rattus norvegicus [5] = assay: Compound was tested for inhibition of locomotor activity after sc administration in rat; format: functional
Method in brief: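 Spontaneous exploratory locomotor activity in rats after sc dosing. […] 5-12 animals were used per dose.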

Rattus norvegicus [6] = assay: Percentage inhibition of DA neural firing after administration the compound at a dose of 0.25 mg/kg through ip route in rats.; format: functional; details: route intraperitoneal
Rattus norvegicus [7] = assay: Compound was tested for stimulation of locomotor activity after sc administration in rat; format: functional
Rattus norvegicus [8] = assay: Effective dose required to inhibit the Locomotor activity in rat after po administration.; format: functional
Method in brief: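 Inhibition of spontaneous locomotor activity in rats after oral dosing. ED50 is generated from four to six doses, with 5-12 animals per dose.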

Rattus norvegicus [9] = assay: Effective dose for the reversal of the increase in DOPA levels in the striatum of GBL-treated rats after ip administration; format: functional
Method in brief: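 Male Long-Evans rats got test compound ip 1 h before sacrifice, GBL 750 mg/kg ip 30 min before and NSD 1015 100 mg/kg ip 25 min before. Striatal DOPA was measured by HPLC with electrochemical detection, n = 4 or 5 rats. ED50 (95% CI) is the dose reversing the GBL-induced DOPA rise; percent reversal at a single test dose is given otherwise.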

Rattus norvegicus [10] = assay: Dose to effect on Brain DOPA synthesis upon ip administration.; format: functional
Method in brief: (§1)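 Rats were dosed with NSD 1015 at 100 mg/kg ip 25 min before sacrifice and received no GBL. Test compound was given ip 1 h before sacrifice. Striatal DOPA was measured by HPLC with electrochemical detection and expressed as percent of control, n = 4 rats. Significance was set at p < 0.05 vs control.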

Rattus norvegicus [11] = species on record: Rattus norvegicus; assay: Compound was tested for effect on brain DOPA synthesis in the striatum of NSD 1015 rat; format: functional; method in brief: as §1
[12] = Compound was tested for inhibition of Sidman conditioned avoidance in squirrel monkeys upon peroral administration.; format: functional; details: Cercopithecidae, po
Method in brief: (§2)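 Sidman avoidance in squirrel monkeys with oral dosing. ED50 (95% CL) is derived from three doses, with four animals tested per dose.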

Rattus norvegicus [13] = species on record: Rattus norvegicus; assay: The compound was tested for effect on brain DOPA synthesis in the striatum of NSD 1015 rat; format: functional; method in brief: as §1
[14] = Minimal effective oral dose that induced EPS signs in at least one squirrel monkey upon peroral administration.; format: functional, Cercopithecidae
[15] = Compound was tested for inhibition of Sidman conditioned avoidance in squirrel monkeys upon peroral administration; format: functional; details: po; method in brief: as §2
Rattus norvegicus [16] = assay: Values for the reversal of the increase in DOPA levels in the striatum of GBL-treated rats after ip administration; format: functional
Method in brief: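 Male Long-Evans rats received test compound ip 1 h before sacrifice, GBL 750 mg/kg ip 30 min before, and NSD 1015 100 mg/kg ip 25 min before. Striatal DOPA was quantified by HPLC with electrochemical detection, n = 4 or 5 rats. ED50 (95% CI) is the dose reversing the GBL-induced DOPA rise.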

[17] = Mus musculus, ip, read-out: ED50
[18] = Rattus norvegicus, po, read-out: ED50
[19] = Rattus norvegicus, sc, read-out: ED50

D(2) dopamine receptor (Rattus norvegicus), sequence (P61169 whole entry): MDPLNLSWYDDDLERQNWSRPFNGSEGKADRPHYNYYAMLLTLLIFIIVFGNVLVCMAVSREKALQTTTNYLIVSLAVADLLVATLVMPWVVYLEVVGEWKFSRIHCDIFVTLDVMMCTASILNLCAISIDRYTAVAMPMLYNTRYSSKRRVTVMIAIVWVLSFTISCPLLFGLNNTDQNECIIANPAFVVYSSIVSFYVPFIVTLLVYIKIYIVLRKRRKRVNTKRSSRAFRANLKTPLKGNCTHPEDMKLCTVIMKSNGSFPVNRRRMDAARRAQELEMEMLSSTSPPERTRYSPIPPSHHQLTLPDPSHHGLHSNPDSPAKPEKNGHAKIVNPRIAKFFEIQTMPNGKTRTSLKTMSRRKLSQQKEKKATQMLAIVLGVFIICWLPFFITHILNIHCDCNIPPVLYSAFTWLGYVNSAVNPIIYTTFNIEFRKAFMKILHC
D(1A) dopamine receptor, sequence (P18901 whole entry): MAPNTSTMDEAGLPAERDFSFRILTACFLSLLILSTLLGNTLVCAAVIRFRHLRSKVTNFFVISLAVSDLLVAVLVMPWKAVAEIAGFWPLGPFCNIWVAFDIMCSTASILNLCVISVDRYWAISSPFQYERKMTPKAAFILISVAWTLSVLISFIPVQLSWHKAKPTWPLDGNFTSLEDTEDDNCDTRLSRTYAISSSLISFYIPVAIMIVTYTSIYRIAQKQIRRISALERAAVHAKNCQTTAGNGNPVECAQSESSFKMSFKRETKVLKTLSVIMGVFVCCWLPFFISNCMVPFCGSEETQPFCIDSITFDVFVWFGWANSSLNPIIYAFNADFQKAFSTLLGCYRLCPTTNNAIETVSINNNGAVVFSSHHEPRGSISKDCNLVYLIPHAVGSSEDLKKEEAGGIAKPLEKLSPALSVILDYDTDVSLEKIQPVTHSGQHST
D(2) dopamine receptor, sequence (P61169 whole entry): as the sequence (P61169 whole entry) above

## CCCN1CCC=C2c3nc(N)sc3CCCC21 (stereo not drawn)
Mus musculus; [17]
  ED50: > 20 mg/kg
Rattus norvegicus [1]; [18]
  ED50: > 30 mg/kg
[2]
  inhibition: 18%

## CCCN1CCC2=C(C1)c1nc(N)sc1CC2
D(1A) dopamine receptor
  IC50: > 10 µM

## CCCN1CCCC2c3nc(N)sc3CCC21 (stereo in doubt; 28) [listing 1 of 2 here]
[2]
  inhibition: 16%

## Nc1nc2c(s1)CCC1NCCCC21 (stereo in doubt; 26) [listing 1 of 2 here]
Mus musculus; [17]
  ED50: > 30 mg/kg

## CCCN1CCCC2c3nc(N)sc3CCC21 (stereo in doubt; 29)
Mus musculus
  ED50: 7 mg/kg
D(1A) dopamine receptor
  IC50: > 10 µM
Rattus norvegicus [3]
  inhibition in vivo at 2.5 mg/kg: 94%
D(2) dopamine receptor
  IC50: 1.24 µM
Rattus norvegicus [4]
  Reversal: 100%

## CCCN1CCCC2c3nc(N)sc3CCCC21 (stereo not drawn)
Mus musculus; [17]
  ED50: > 30 mg/kg
[2]
  inhibition: 10%

## CN1CCc2cccc3c2[C@H]1Cc1ccc(O)c(O)c1-3 [APOMORPHINE]
Rattus norvegicus [5]; [19]
  ED50: 0.03 mg/kg
Mus musculus; [17]
  ED50: 6.9 mg/kg
Rattus norvegicus [6]
  inhibition in vivo at 0.25 mg/kg: 100%
Rattus norvegicus [7]; [19]
  ED50: 0.07 mg/kg
Rattus norvegicus [8]
  ED50: > 30 mg/kg

## CCCN1CCC=C(c2csc(N)n2)C1
Mus musculus; [17]
  ED50: 4.3 mg/kg
D(1A) dopamine receptor
  IC50: 10 µM
Rattus norvegicus [3]
  inhibition in vivo at 2.5 mg/kg: 100%
D(2) dopamine receptor
  IC50: 0.574 µM
Rattus norvegicus [8]
  ED50: 3.1 mg/kg
Rattus norvegicus [9]
  ED50: 1.3 mg/kg

## CCCN1CCC2=C(CCc3sc(N)nc32)C1
Mus musculus; [17]
  ED50: 18.8 mg/kg
D(1A) dopamine receptor
  IC50: 10 µM

## CCCN1CCC=C2c3nc(N)sc3CC[C@@H]21 (stereo in doubt; (-)-6)
Rattus norvegicus [5]
  ED50: 2.5 mg/kg
Rattus norvegicus [10]
  Dose: 20 mg/kg
Mus musculus
  ED50: 20.4 mg/kg
Rattus norvegicus [1]
  ED50: >30 mg/kg
Rattus norvegicus [11]
  Control: 153.2%
Rattus norvegicus [3]
  Inhibition: 22%
Rattus norvegicus [7]
  ED50: >30 mg/kg
[12]
  ED50: > 30 mg/kg
Rattus norvegicus [4]
  Reversal: 14%

## Nc1nc2c(s1)CCC1NCCCC21 (stereo in doubt; 26) [listing 2 of 2 here]
[2]
  inhibition: 14%

## CCCN1CCCC2c3nc(N)sc3CCC21 (stereo in doubt; 28) [listing 2 of 2 here]
Mus musculus
  ED50: >30 mg/kg

## Nc1nc2c(s1)CCC1NCCCC21 (stereo in doubt; 27)
[2]
  inhibition: 10%

## CCCN1CCC=C2c3nc(N)sc3CC[C@@H]21 (stereo in doubt; (+)-6)
Rattus norvegicus [5]
  ED50: 0.3 mg/kg
Rattus norvegicus [13]
  Control: 52.4%
Rattus norvegicus [10]
  Dose: 2.5 mg/kg
[14]
  EPS MED: >30 mg/kg
Mus musculus
  ED50: 3.7 mg/kg
D(1A) dopamine receptor
  IC50: > 10 µM
Rattus norvegicus [1]
  ED50: 7 mg/kg
Rattus norvegicus [3]
  Inhibition: 91%
Rattus norvegicus [7]
  ED50: 6.8 mg/kg
[15]
  ED50: 8.3 mg/kg
Rattus norvegicus [16]
  ED50: 1.3 mg/kg

## CCCN1CCCC(c2cccc(O)c2)C1 (single isomer, unassigned; (+))
Rattus norvegicus [5]; [19]
  ED50: 3 mg/kg
Rattus norvegicus [3]
  inhibition in vivo at 2.5 mg/kg: 100%
Rattus norvegicus [7]; [19]
  ED50: 5.8 mg/kg
Rattus norvegicus [4]
  Reversal: 58%

## CCCN1CCC=C2c3nc(N)sc3CCC21 (racemic)
Rattus norvegicus [5]; [19]
  ED50: 0.9 mg/kg
Rattus norvegicus [10]
  Dose: 5 mg/kg
[14]
  EPS MED: >10 mg/kg
Mus musculus; [17]
  ED50: 9.4 mg/kg
D(1A) dopamine receptor
  IC50: > 10 µM
Rattus norvegicus [1]; [18]
  ED50: 18.9 mg/kg
Rattus norvegicus [11]
  Control: 63%
Rattus norvegicus [3]
  inhibition in vivo at 2.5 mg/kg: 100%
Rattus norvegicus [7]; [19]
  ED50: 14.5 mg/kg
[15]
  ED50: 11.2 mg/kg
Rattus norvegicus [16]
  ED50: 4 mg/kg

## CCCN1CC=C2c3nc(N)sc3CCC2C1 (stereo not drawn)
Mus musculus; [17]
  ED50: > 30 mg/kg
D(1A) dopamine receptor
  IC50: > 10 µM

## CSc1ccc2c(c1)N(CCC1CCCCN1C)c1ccccc1S2 (stereo not drawn) [THIORIDAZINE]
[14]
  EPS MED: <2.5 mg/kg
[15]
  ED50: 3.9 mg/kg
